In ChEMBL document CHEMBL4513216, “Probing the Open Global Health Chemical Diversity Library for Multistage-Active Starting Points for Next-Generation Antimalarials” (ACS Infect Dis, 2020):

Assay: Toxicity liver stage against HepG2, at 10uM
Type: cell-based
Set-up: test concentration 10 uM, cell line HepG2-A16-CD81EGFP
Details: human, HepG2-A16-CD81EGFP cells; read-out: INHIBITION
Summary of the method: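 Uninfected HepG2-A16-CD81EGFP cells, 3 × 10^3 per well, 1536-well, plated on prespotted compound at 10 μM final, parasite-free screening media added to match infected plates; puromycin 10 μM positive, DMSO 0.5% negative; run in parallel with 48 h PbLuc assay at 37 °C, 5% CO2; viability by CellTiter-Glo luminescence, normalized to controls.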

Row | Compound | cytotoxicity at 10 µM
1 | O=c1[nH]c(NCCO)nc2c1C1(CCCC1)Cc1ccccc1-2 | 8.13%
2 | Cc1n[nH]c2c1C(c1ccc(Br)cc1)SCC(=O)N2 (stereo unspecified) | 6.5%
3 | Cn1c(CN2CCCCCC2)cc(=O)c(O)c1CN1CCCC1 | 13.9%
4 | Cc1nn2c(-c3snnc3C)nnc2s1 | -4.19%
5 | Cc1noc(CNC(=O)C2CSCCC(=O)N2)n1 (stereo unspecified) | 2.42%
6 | Cc1nn(C)c(C)c1S(=O)(=O)NCCn1ccc(-c2cccs2)n1 | -3.53%
7 | CNC(=O)NC1CC2(CCNCC2)c2ccc(C)cc21 (stereo unspecified) | -4.97%
8 | O=C(c1ccnnc1)N1CC[C@H]2[C@H]1CCN2S(=O)(=O)C1CC1 | -143%
9 | CCS(=O)(=O)N1CCCC2(CCCN2C(=O)c2cn(C)cn2)C1 (stereo unspecified) | 8.16%
10 | COCC(=O)N1CCC2(CC(=O)N(c3cccc(F)c3)C2)C1 (stereo unspecified) | -156%
11 | Cn1cc(C2CC(=O)NC23CCN(C(=O)NC2CC2)CC3)cn1 (stereo unspecified) | 4.97%
12 | CC(C)NC(=O)c1cc2c([nH]c1=O)CC(c1cccs1)CC2=O (stereo unspecified) | -3.01%
13 | CC(C)OCCCNC(=O)CN(c1ccc(F)c(F)c1)S(C)(=O)=O | 9.96%
14 | CC(C)Nc1nc(N2CCCC2)nc2c1CN(C(C)C)CC2 | 2.06%
15 | Cc1nn(C)c2c(NCCCn3cccn3)nc(C(C)C)nc12 | 6.67%
16 | Cc1nn(C)c(C)c1C(=O)NN1CCOCC1 | 7.83%
17 | Oc1nc(N2CCCC2)nc2c1CCN(Cc1ccsc1)CC2 | -12%
18 | NC(=O)c1cc2c(nc1N)CCN(C(=O)C1CCCCC1)C2 | -21.8%
19 | Cc1noc(C)c1-c1ccc(C2CCCN2C(=O)c2ccncn2)nc1 (stereo unspecified) | -4.45%
20 | Cc1nc(N)sc1C(=O)N1Cc2ccccc2OC2(CCOCC2)C1 | -24.6%
21 | O[C@H]1CN(CCOc2ccc(F)cc2)CC[C@@]12CCCO2 | -28.8%
22 | Cc1occc1-c1nc(NC2CCCC2)ncc1-c1ccccn1 | -20.9%
23 | COCc1cc(O)nc(C2CCCN(Cc3ccc(OC)cc3)C2)n1 (stereo unspecified) | -1.25%

Row | Compound | cytotoxicity at 10 µM
24 | CN(C)S(=O)(=O)NC(=O)CC(c1ccccc1)C(F)(F)F (stereo unspecified) | -39.5%
25 | CCNC(=O)c1cnc(Sc2nccn2C)c(Cl)c1 | -49.2%
26 | COCCNc1nc(-c2ccc(S(=O)(=O)N3CCCCCC3)cc2)cs1 | -32.7%
27 | N#CCCN(Cc1ccccn1)C(=O)c1cccc(CN2CCCC2)c1 | 4.93%
28 | Cc1c(NCc2ccccc2C#N)cccc1-n1cnnn1 | 15.4%
29 | CC(C)CC(=O)N(C)Cc1nc(C(F)(F)F)cs1 | 8.32%
30 | CC(C)NC(=O)CCNC(=O)CCc1cc(Cl)cs1 | -2.59%
31 | Cc1noc(C)c1CN(C)C(=O)c1nc(N2CCCC2)ncc1Cl | -41.6%
32 | CN(C)C(CNC(=O)CCNC(=O)OCC(F)(F)F)c1ccsc1 (stereo unspecified) | -45.2%
33 | Cc1nn(C)c(C)c1C1COCCN1C(=O)CC(C)(C)C (stereo unspecified) | -5.07%
34 | Cc1nc2c(C#N)cnn2c(C)c1CCC(=O)N(C)C(C)C(C)C (stereo unspecified) | -43.7%
35 | COc1cccnc1NC(=O)c1ccc(COCC(F)(F)F)cc1 | -2.4%
36 | CCSCc1cccc(NCc2cccnc2)c1 | -1.32%
37 | NC(=O)NC(=O)CCN1CCN(CC2CC2)c2ccccc21 | 17.9%
38 | CCOc1ccc(CNC(=O)N(C)CC(C)(C)O)cc1C | 4.3%
39 | Cc1cnc(CN2CCC(N(C)Cc3nnc(C)n3C)C2)cn1 (stereo unspecified) | -10.7%
40 | O=C(C1SCCc2sccc21)N1CCCCC1 (stereo unspecified) | 9.78%
41 | CC1CCN(CCCNC(=O)Nc2cc3c(cc2Br)OCCO3)CC1 | -3.11%
42 | CN1CCN(Cc2ccccc2CNC(=O)c2cc(Cl)ccc2F)CC1 | 9.61%
43 | CC(C)c1cccc(S(=O)(=O)NCCCN2CCC(O)CC2)c1 | 12.9%
44 | Cc1csc(N2CCN(Cc3cccnc3)CC2C)n1 (stereo unspecified) | 11.2%
45 | COc1ccc(N(C(=O)c2cnc(C)cn2)C(C)C)cc1F | -2.96%
46 | CC(C)N1CCC(Nc2ccn(CCC#N)n2)C1=O (stereo unspecified) | 15.7%

Row | Compound | cytotoxicity at 10 µM
47 | O=C(COc1ccccc1)N(Cc1ccncc1)C1CC1 | -46.1%
48 | CCOc1cccc(CNC(=O)CN2CCC3(CCOC3)C2)c1 (stereo unspecified) | -42.1%
49 | CCN(C(=O)CN1CCCC1c1cc(C)no1)c1ccccc1C (stereo unspecified) | -0.264%
50 | CC(C)COCCC(=O)NS(=O)(=O)c1ccc(Cl)s1 | -21.6%
51 | Cc1noc(C)c1CN1CCN(c2ccnc(-c3ccccc3)n2)CC1 | 6%
52 | COc1ccc2cc(CNc3c(C)nn(C(C)C)c3C)ccc2c1 | -56.6%
53 | CCOCC(=O)Nc1ncn(Cc2cccc(Br)c2)n1 | -5.53%
54 | c1coc(CNCC2Cn3nncc3CO2)c1 (stereo unspecified) | -92.5%
55 | O=C(CC(F)(F)F)N1C[C@H]2CCN[C@H]2C1 | 2.95%
56 | COCc1cnc2n1CCN(C(=O)c1cc3ccccc3o1)C2C (stereo unspecified) | -105%
57 | Cc1[nH]c2ccccc2c1-c1ccnc(NCCN2CCOCC2)n1 | 7.12%
58 | Cc1ncc(CC(=O)N2CCCCC2CCN2CCCC2)c(=O)[nH]1 (stereo unspecified) | -9.2%
59 | CC(C)[C@@H]1CN(C(=O)NCc2ccco2)C[C@H]1NS(=O)(=O)N(C)C | 6.14%
60 | Cc1cc(C)nc(NC2CC(=O)N(C)C2)n1 (stereo unspecified) | 8.61%
61 | CN1CCN([C@@H]2CCN(CC3=Cc4cc(Cl)ccc4OC3)C[C@H]2O)CC1 | -5.87%
62 | Cc1ccc(CNC(=O)c2cc(Cn3ccnc3C(C)C)[nH]n2)o1 | 3.42%
63 | Cn1ncc2c(NC3CCCN(C(=O)C4CC4)C3)nc(C(C)(C)C)nc21 (stereo unspecified) | 12%
64 | Cc1nc(CN2CCCC(CCc3cccc(C(F)(F)F)c3)C2)co1 (stereo unspecified) | -0.0825%
65 | Cc1cc(-n2cccn2)ccc1CN1CCOCC(CN(C)C)C1 (stereo unspecified) | -38.2%
66 | Cn1ncc2c(NC3CCSC3)nc(-c3ccncc3)nc21 (stereo unspecified) | 21.6%
67 | CCn1cc(CN2CCC(NS(C)(=O)=O)CC2)cc1C#N | -4.18%
68 | OCCC1CN(c2ncnc3[nH]cnc23)CCN1Cc1ccccc1 (stereo unspecified) | 11.9%
69 | Cc1cccc(N2CCC(N3CCCC4(CNC(=O)O4)C3)CC2)c1C (stereo unspecified) | -6.67%

Row | Compound | cytotoxicity at 10 µM
70 | O=C(C1CCC1)N1CCC(C(=O)N2CCC(c3ccc(F)cc3)C2)CC1 (stereo unspecified) | -39.8%
71 | Cc1ncc2c(c1CNC(=O)C1(c3ccc(F)cc3)CC1)CCNC2 | -46.6%
72 | COCCC1(C(=O)O)CCN(c2cc(C)c3ccccc3n2)CC1 | -41.6%
73 | CCc1ccc(CN2CCN(c3ccc(C#N)cc3)C(=O)C2)nc1 | -1.32%
74 | Cc1ccccc1N1CCN(c2ccncn2)C(C)C1 (stereo unspecified) | 22.6%
75 | CN(Cc1n[nH]c2c1CCCC2)c1nc(C2CC2)nc2c1CCNCC2 | -10.3%
76 | CCc1nc(N)nc(NCCC(=O)N2CCCC2)c1C | -42.5%
77 | O=C(c1ccc(=O)[nH]c1)N1CCc2c(nc(-c3cccnc3)[nH]c2=O)C1 | 9.84%
78 | CCOC(=O)C1(CCOC)CCCN(Cc2nccn2CC)C1 (stereo unspecified) | 10.8%
79 | COc1ccc(C(=O)C2CCCN(c3cc(C#N)ccn3)C2)cc1F (stereo unspecified) | -0.0739%
80 | CNC(=O)c1cn2cc(-c3ccccc3Cl)n(CC=C(C)C)c(=O)c2n1 | -7.05%
81 | CCN(CCn1cccn1)Cc1nc(-c2ccc(F)cc2)oc1C | 1.07%
82 | CC(C)NC(=O)c1nc(Cn2c(C(F)F)nc3ccccc32)no1 | 9.34%
83 | CCC[C@H]1CN(Cc2cc(C#N)n(C)c2C)C[C@@H]1NS(=O)(=O)CC | -153%
84 | Cc1ccc(C)c(NC(=O)c2coc(C)n2)c1 | -5.97%
85 | COc1ccc(C2(NC(=O)CCn3cncn3)CCCCC2)cc1 | -3.12%
86 | COc1cccc(N2CCN(CC(O)c3cc(C)sc3C)CC2)c1 (stereo unspecified) | 2.24%
87 | Cc1nc(C)n(CC2CCCN2Cc2ncc(C(C)(C)C)o2)n1 (stereo unspecified) | -5.53%
88 | N#Cc1cccc(C(=O)N2CCN(c3ncccn3)CC2)c1 | -0.0581%
89 | O=C(CCCn1cncn1)NC1CCc2nccn2C1 (stereo unspecified) | 2.03%
90 | Cc1cc(CN2CCN(CC(O)c3ccc(C)c(C)c3)CC2)no1 (stereo unspecified) | -2.96%
91 | Cc1ncsc1C(=O)NC1CCN(Cc2ccc(C(F)(F)F)cc2)CC1 | 15.5%
92 | CCOc1ccccc1CNC(=O)N1CCC(n2cncn2)CC1 | -0.819%

Row | Compound | cytotoxicity at 10 µM
93 | CC(NC(=O)Nc1cccnc1N1CCCC1)c1ccn(C)c1 (stereo unspecified) | -24.6%
94 | Cc1ncsc1C(=O)NCCSCc1cccs1 | -2.11%
95 | Cc1cnn(CCC(=O)N2CCN(c3nc(C)cs3)CC2)c1 | -11.9%
96 | CN(Cc1cccs1)C(=O)CS(=O)(=O)Cc1ccc(Cl)c(Cl)c1 | 0.866%
97 | Cc1ccc([C@]2(O)CC[C@H]3CN(Cc4cccc(Cl)c4Cl)C[C@H]32)nc1 | 9.42%
98 | Cc1ccc(N2C[C@H]3CCC[C@@H](CN4CCOCC4)[C@H]3C2)nn1 | 10.7%
99 | Cc1ccsc1C(=O)N1CCc2ncc(CN(C)C)n2CC1 | -101%
100 | Cn1cc(CN2CCn3cc(CNC(=O)c4cccn4C)nc3C2)cn1 | 1.85%
101 | COCCN1CCN(C(=O)N2CCCC2)Cc2ccc(C)nc21 | -65.5%
102 | Clc1ccc(COCC2CCN(Cc3ccccn3)CC2)cc1 | 4.94%
103 | CC1COC2(CCN(C(=O)Cc3ccncc3)CC2)C1 (stereo unspecified) | -105%
104 | Cn1cc(CN2CC[C@H]3O[C@@H](C(=O)NC4CC4)CC[C@H]32)cn1 | -1.55%
105 | COc1ccc(C[C@H]2CN(Cc3ccoc3)CC[C@H]2OC)cc1 | 8.44%
106 | c1cncc(COCc2n[nH]c3c2CN(Cc2ccco2)C3)c1 | 9.01%
107 | CCC1=N[C@@]2(CC[C@@H]3CN(Cc4ccc(F)cc4)C[C@@H]32)C(=O)N1C | -106%
108 | O=C(c1cocn1)N1C[C@@H]2CN(Cc3ccco3)CCO[C@@H]2C1 | 5.24%
109 | CC(C)n1nc(CN2CCOCC2)c2c1CN(C(=O)c1ccno1)C2 | 2.62%
110 | CC(=O)N1CCCC1c1nnn2cc(-c3ccncc3)ccc12 (stereo unspecified) | 7.28%
111 | c1ccc(CN2CCCC3(CCN(CC4CCCO4)CC3)C2)nc1 (stereo unspecified) | -115%
